Experimental data as given in ChEMBL document CHEMBL4038332, “Substituted N-Phenyl-5-(2-(phenylamino)thiazol-4-yl)isoxazole-3-carboxamides Are Valuable Antitubercular Candidates that Evade Innate Efflux Machinery” (J Med Chem, 2017).
Converted amounts (≈) assume the structure as drawn.

How the values were obtained:
Format in all cases: functional
[1] = tested on: Mycobacterium tuberculosis; test: Antimycobacterial activity against patient derived INH/RIF resistance Mycobacterium tuberculosis isolate 1 incubated for 7 days by MTT-based broth microdilution assay; settings: isolate 1, 168 h
Summary of the method: (§1)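 Drug-resistant clinical isolates from Lisbon patients (2008–2009) grown in MB7H9 + 10% OADC at 37 °C to OD600 0.8, diluted to ~10^5 cells/mL; equal volume added to 2-fold serial compound dilutions. Plates sealed, 7 days at 37 °C, then MTT to final 2.5% overnight; MIC = lowest concentration with no colour change; triplicate.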

[2] = tested on: Mycobacterium tuberculosis; test: Antimycobacterial activity against patient derived INH/RIF resistance Mycobacterium tuberculosis isolate 2 incubated for 7 days by MTT-based broth microdilution assay; settings: isolate 2, 168 h; summary of the method: as §1
[3] = tested on: Mycobacterium tuberculosis; test: Antimycobacterial activity against patient derived extreme drug resistance Mycobacterium tuberculosis isolate 3 incubated for 7 days by MTT-based broth microdilution assay; settings: isolate 3, 168 h; summary of the method: as §1

| SMILES | MIC90 [1] [µg/mL] | MIC90 [2] [µg/mL] | MIC90 [3] [µg/mL] |
| --- | --- | --- | --- |
| Cc1ccc(Nc2nc(-c3cc(C(=O)Nc4ccccc4)no3)cs2)cc1 | 2 (≈ 5.31 µM) | 1 (≈ 2.66 µM) | 2 (≈ 5.31 µM) |
| Cc1ccc(Nc2nc(-c3cc(C(=O)Nc4ccccn4)no3)cs2)cc1 | 2 (≈ 5.3 µM) | 1 (≈ 2.65 µM) | 2 (≈ 5.3 µM) |
